# SUMO1 PPI mod: modulators of human SUMO1-mediated protein-protein interactions. P63165. SUMO1 binding to a labelled peptide, TR-FRET, 1 h. inhibition, % at 20 µM. actives 0.33% (n = 360,000); in the data active = inhibition above about 37%
# Target sequence (P63165 whole entry, looked up): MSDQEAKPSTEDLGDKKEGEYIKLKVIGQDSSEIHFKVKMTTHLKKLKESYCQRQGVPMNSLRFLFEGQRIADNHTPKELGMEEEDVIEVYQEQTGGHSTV
# Scp-1 inhibitor: Scp-1 (human) phosphatase inhibition; Q9GZU7; Recombinant Scp1, phosphopeptide, malachite green phosphate absorbance; inhibition, % at 20 µM; actives 0.88% (n = 340,000);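 active = inhibition above about 50% at 20 µM, limit read from the data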;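 note: plate controls were DMSO wells with enzyme for no effect and wells lacking enzyme for full effect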
#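 Test system: SCP-1 phosphatase catalytic domain, residues 76-261; measured by: colorimetric phosphate reagent with accelerator and stabiliser, absorbance at 630 nm; timing: enzyme reaction 45 min at room temperature, colour 5 min, stabilisation 30 min; also added: Phosphorylated 17-residue peptide substrate; compound dosing: one concentration, 20 µM, with 1.0% DMSO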
# DNMT1 block: DNMT1 (human) enzyme inhibition. P26358. DNMT1 molecular beacon, Hinp1I cleavage, fluorescence. inhibition (reported as % activation of signal), % at 10 µM. actives 0.83% (n = 360,000); in the data active = inhibition above about 50%
# STEP block: blocks human striatal-enriched tyrosine phosphatase. P54829. recombinant STEP, OMFP fluorogenic substrate, fluorescence. inhibition, % at 20 µM. actives 0.25% (n = 360,000). AID 588621;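 active = inhibition at 20 µM, scaled per plate between control wells, above about 37%, limit read from the data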;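 note: 0% = DMSO with enzyme and substrate and 100% = substrate only without enzyme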
#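 material = STEP tyrosine phosphatase | reagent = fluorogenic phosphatase substrate OMFP at 25 µM final | doses = single compound dose of 20 µM, 1% DMSO final | schedule = 20 min reaction, room temperature, in the dark | measured by = fluorescence, 480/540 nm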
# LMPTP block: blocks human LMPTP phosphatase. P24666. recombinant LMPTP-A, OMFP fluorogenic substrate, fluorescence intensity. inhibition, % at 20 µM. actives 0.22% (n = 360,000);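 active = compounds that cut the enzyme signal by at least half of the control window in the single-dose screen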;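 note: plate controls were DMSO wells with enzyme plus substrate for no effect and substrate without enzyme for full effect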
# Target sequence (P24666 whole entry, looked up): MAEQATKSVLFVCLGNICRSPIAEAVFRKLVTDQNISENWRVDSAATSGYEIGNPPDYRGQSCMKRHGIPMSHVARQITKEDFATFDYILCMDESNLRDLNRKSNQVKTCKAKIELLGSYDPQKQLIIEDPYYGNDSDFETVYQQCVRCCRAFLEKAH
#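 Assay system: LMPTP-A enzyme. Input: 0.625 nM LMPTP-A final. Probe or stimulus: 400 µM OMFP. Compound dosing: single 20 µM dose. Schedule: 50 min dark incubation at room temperature. Detection: fluorescence intensity of OMFP turnover product. Read-out: percent inhibition versus substrate-only and uninhibited controls. Benchmarks: no-enzyme low control, uninhibited high control.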
# CSN deneddyl inh: inhibitors of human CSN-mediated cullin deneddylation. actives 0.38% (n = 360,000). Q92905. AID 651999. inhibition, % at 12.5 µM. Purified CSN, SCF-Nedd8-OG deneddylation, fluorescence polarization;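 active = pattern-corrected inhibition above about 35%, with an unprinted fluorescence ratio check between 0.5 and 1.5, limit read from the data, passing the limit was not always enough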;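 note: 0% = enzyme with substrate and 100% = substrate without enzyme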
# Target sequence (Q92905 whole entry, looked up, one chain of several): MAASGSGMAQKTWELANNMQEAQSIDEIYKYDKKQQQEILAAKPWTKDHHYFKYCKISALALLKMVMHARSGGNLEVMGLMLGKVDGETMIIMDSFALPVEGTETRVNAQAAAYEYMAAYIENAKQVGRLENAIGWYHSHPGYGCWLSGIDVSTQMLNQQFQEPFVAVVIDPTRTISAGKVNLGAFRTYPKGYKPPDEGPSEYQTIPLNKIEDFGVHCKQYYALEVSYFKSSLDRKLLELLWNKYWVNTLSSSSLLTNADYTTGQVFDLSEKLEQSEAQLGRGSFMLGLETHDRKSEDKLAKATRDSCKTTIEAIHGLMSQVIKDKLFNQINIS
#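 Detection – fluorescence polarization · System – HEK293T-derived human Csn5 enzyme · Controls – substrate-only high control, full reaction low control · Timing – 90 min, room temperature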
# Active calls of the source: *; nt = not tested or not shown; ! = a repeat was not active. An excerpt weighted towards active compounds, which were near 2% of everything screened.
SMILES,SUMO1 PPI mod,Scp-1 inhibitor,DNMT1 block,STEP block,LMPTP block,CSN deneddyl inh
COc1cccc(/C=C2\N=C3CCCCCN3C2=O)c1,-12.5,-2.2,-2.4,1.1,-1.2,-1.4
C=CC(=C)CC(NC)c1ccccc1 (stereo not drawn),-5.2,-2.7,-53.8,-1.1,1.4,47.4*
Nc1ncnc2oc(-c3ccco3)c(-c3ccco3)c12,31.2,65.9*,93.3*,29.7,61.2*,35.7
Cc1nn(C2CC(O)C(O)C(CO)O2)c(=O)[nH]c1=O (stereo not drawn),2.1,4.0,4.0,-0.1,-0.6,-1.2
O=C(NCc1ccccc1)c1cccc(NS(=O)(=O)c2cccc3cccnc23)c1,0.2,-5.7,1.2,-4.2,-0.3,-16.5
Cc1c(OC(C)C(=O)NCC(O)c2ccccc2)ccc2c3c(c(=O)oc12)CCC3 (stereo not drawn),-7.3,0.8,-2.5,-0.7,0.5,-5.5
CCn1c2ccccc2c2cc(N)ccc21,-7.0,-6.9,7.4,-7.1,1.2,36.1*
CNc1nc(-c2ccccc2)[n+](-c2ccc(C)cc2)s1,0.5,82.9*,4.1,-3.1,-0.7,1.6
O=C1NC(=O)/C(=C\c2ccc(OCc3cnc(Cl)s3)cc2)S1,-2.0,-8.3,0.3,3.8,5.0,37.3*
O=C(/C=C/c1ccc([N+](=O)[O-])cc1)OCC(=O)N1c2ccccc2Sc2ccccc21,-6.0,-1.0,-0.7,-0.6,0.0,-3.0
CC(OC(=O)c1ccc(NC(=O)CC#N)cc1)C(=O)Nc1ccc(Oc2ccccc2)cc1 (stereo not drawn),54.0*,nt,-10.6,5.4,0.5,6.0
O=c1ccc2cc3c([nH]c4ccc(Br)cc43)oc-2c1O,22.4,nt,7.4,1.3,51.6*,29.0
Cc1cc(C)nc(SCC(=O)NN=Cc2ccc(C)o2)n1,-9.6,-1.0,-2.2,0.3,1.0,7.0
COc1cc(OC)c2c(O)c3c(c(-c4c5c(c(O)c6c(OC)cc(OC)cc46)CO[C@@H](C)[C@H]5O)c2c1)[C@H](O)[C@H](C)OC3,12.7,55.5*,100.3*,-2.0,51.4*,27.9
O=C(c1cc(C2CCCCN2S(=O)(=O)c2cccs2)on1)N1CCOCC1 (stereo not drawn),43.9*,nt,-0.2,1.6,-0.8,-4.0
COc1ccc2c(c1OC)C(=O)N1N=C(c3ccc(-c4ccccc4)cc3)CC21 (stereo not drawn),-3.8,-8.1,-1.0,0.7,3.6,-1.0
O=C(Nc1cccnc1Cl)c1cc(-c2cccc(O)c2)on1,72.3*,-3.0,-2.4,-2.3,0.6,6.8
CCN(CC)S(=O)(=O)c1ccc(NC(=O)C2CCCN(C(=O)c3ccc(Cl)cc3)C2)cc1 (stereo not drawn),-0.3,-7.4,-1.8,0.5,0.3,2.7
Nc1ccc(Cc2ccc(N)c(O)c2)cc1O,-4.6,-9.3,-26.6,0.4,49.6*,8.5
CCn1cc(C(=O)O)c(=O)c2cc(F)c(N3CCN(C(=S)NC(=O)c4ccccc4C)CC3)cc21,10.8,-15.5,0.1,3.5,64.2*,3.6
Cc1cc(C)n2nc(SCCOc3ccccc3F)nc2n1,-3.9,2.2,2.3,0.5,-0.1,-0.2
CC(=O)c1c(C)[nH]c(C(=O)Nc2cccc3ccccc23)c1C,-17.2,-6.4,0.3,0.1,-0.2,-2.2
CCOc1ccccc1N1CCN(C(=O)c2csc(C)c2CC)CC1,-0.1,-6.1,-1.6,-3.2,0.4,-2.6
Cn1c(Cn2nnc3ccccc32)nnc1SCC(=O)Nc1nccs1,-0.2,23.7,6.0,-3.2,-1.5,-6.7
O=c1c2ccccc2c(/C=N/NS(=O)(=O)c2ccccc2)c(O)n1-c1ccccn1,-24.2,5.4,-7.2,-5.3,0.4,79.7*
SMILES,SUMO1 PPI mod,Scp-1 inhibitor,DNMT1 block,STEP block,LMPTP block,CSN deneddyl inh
O=C1CC(NS(=O)(=O)c2cccnc2)CN1c1ccccc1 (stereo not drawn),-2.8,-4.9,0.0,-2.0,0.1,-6.9
COC(=O)c1c(/N=C/NOCc2ccc(Cl)cc2)sc2c1CCN(c1ncc(C(F)(F)F)cc1Cl)C2,1.4,-12.2,7.7,6.1,1.2,36.7*
CCOc1cc(C(=O)N2CCC(CC3CC(c4cccc(Br)c4)=NO3)(C(=O)NCC3CCCCC3)CC2)cc(OCC)c1OCC (stereo not drawn),0.0,-8.5,-2.2,1.8,5.1,-2.8
O=C1N=c2ccccc2=C1c1sc(Nc2ccc(O)cc2)nc1O,3.5,80.0*,-0.7,42.0*,75.6*,27.5
CN(Cc1ccccc1)C(=O)c1ncn(Cc2ccccc2)c1C(=O)N(C)Cc1ccccc1,-3.9,-0.2,1.5,-2.4,0.2,0.1
c1ccc2nc(N3CCCC3)c(N3CCCC3)nc2c1,-5.7,-8.7,-3.3,2.3,1.5,0.4
C=CCNC(=O)/C(C#N)=C/c1c(N2CCCCCC2)nc2ccccn2c1=O,-26.5,-4.2,-1.9,0.4,-2.0,56.7*
Cc1ccc(-n2sc3ccccc3c2=O)cc1S(=O)(=O)N1CCCCC1,17.5,96.8*,5.9,0.8,-1.3,-3.5
O=C(COc1ccccc1Cl)Nc1cc(NC(=O)COc2ccccc2Cl)cc(C(=O)O)c1,19.7,73.4*,3.6,30.3,30.8,10.7
CC1(CCC(=O)N2CCCC(N3CCN(c4ccc(F)cc4)CC3)C2)CC1 (stereo not drawn),-7.4,-4.2,-0.3,-0.2,-0.9,1.8
CN(C)S(=O)(=O)c1cccc(-n2sc3ccccc3c2=O)c1,3.5,99.2*,2.5,-0.5,-0.9,0.9
CCCCCCCCCC[n+]1cccc2c3ccccc3ccc21,-23.3,65.4*,12.9,7.5,4.6,22.1
c1coc(-c2cc3nc(NC4CCCCC4)ccn3n2)c1,4.1,nt,-6.4,-2.7,0.5,8.4
Nc1c(C(=O)N/N=C/c2cccnc2)cnn1-c1ccccc1,-6.7,-6.8,1.9,1.8,-0.7,2.6
Cc1cc(C(=O)CCC(=O)N(C)CC(=O)Nc2ccccc2Br)c(C)s1,6.6,-0.6,-12.0,8.9,0.1,54.1*
O=c1cc2oc3cc(O)c(O)cc3c(-c3ccccc3[N+](=O)[O-])c-2cc1O,26.6,5.2,-5.1,22.4,90.2*,35.7
O=C(Nc1cccc(S(=O)(=O)N2CCCCC2)c1)C1CC1,6.5,2.0,3.1,-1.8,1.9,2.1
O=C1c2cccnc2-c2ncccc21,-32.9,7.1,0.5,4.2,-0.8,2.2
Cn1cccc1/C=C1\SC(=S)N(NC(=O)c2ccccc2Cl)C1=O,-3.5,46.5,5.1,-2.2,6.2,44.1*
CC1CCN(S(=O)(=O)c2cc3c4c(c2)CCN4C(=O)CC3)CC1,6.7,-0.6,4.1,2.8,-0.1,-0.5
